Reference: ChEMBL document CHEMBL1140226, “Development of novel G-protein-coupled receptor 54 agonists with resistance to degradation by matrix metalloproteinase” (J Med Chem, 2008)

Experiments:
[1] = molecular target: 72 kDa type IV collagenase (Homo sapiens) (UniProt P08253); experiment: Inhibition of MMP2 at 10 uM by fluorimetric assay; design: scale not given: the % may be the effect or the level left
[2] = molecular target: Matrix metalloproteinase-9 (Homo sapiens) (UniProt P14780); experiment: Inhibition of MMP9 at 10 uM by fluorimetric assay; design: scale not given: the % may be the effect or the level left
Chain of Matrix metalloproteinase-9 (Homo sapiens) (P14780 whole entry): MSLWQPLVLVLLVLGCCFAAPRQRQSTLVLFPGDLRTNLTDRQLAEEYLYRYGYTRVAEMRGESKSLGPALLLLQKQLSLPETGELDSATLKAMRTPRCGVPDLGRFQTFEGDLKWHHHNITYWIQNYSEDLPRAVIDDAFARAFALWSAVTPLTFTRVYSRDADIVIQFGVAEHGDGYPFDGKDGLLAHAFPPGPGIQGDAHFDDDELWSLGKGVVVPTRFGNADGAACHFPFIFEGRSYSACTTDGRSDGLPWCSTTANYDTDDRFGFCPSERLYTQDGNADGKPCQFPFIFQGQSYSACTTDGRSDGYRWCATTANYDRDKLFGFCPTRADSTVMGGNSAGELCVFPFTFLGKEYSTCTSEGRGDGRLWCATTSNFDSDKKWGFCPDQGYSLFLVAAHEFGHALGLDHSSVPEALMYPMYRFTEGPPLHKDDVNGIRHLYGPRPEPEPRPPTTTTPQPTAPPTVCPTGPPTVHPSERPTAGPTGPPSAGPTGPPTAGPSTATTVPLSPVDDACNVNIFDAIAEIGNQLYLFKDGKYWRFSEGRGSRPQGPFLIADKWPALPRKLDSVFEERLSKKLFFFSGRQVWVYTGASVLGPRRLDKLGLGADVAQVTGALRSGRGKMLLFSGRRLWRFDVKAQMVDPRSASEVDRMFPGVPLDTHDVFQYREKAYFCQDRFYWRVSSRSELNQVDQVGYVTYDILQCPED

KiSS-1 receptor [3] = molecular target: T1, KiSS-1 receptor (Homo sapiens, UniProt Q969F8); experiment: Ratio of IC50 of compound to IC50 of kisspeptin-10 for human GPR54
T1 sequence (Q969F8 whole entry): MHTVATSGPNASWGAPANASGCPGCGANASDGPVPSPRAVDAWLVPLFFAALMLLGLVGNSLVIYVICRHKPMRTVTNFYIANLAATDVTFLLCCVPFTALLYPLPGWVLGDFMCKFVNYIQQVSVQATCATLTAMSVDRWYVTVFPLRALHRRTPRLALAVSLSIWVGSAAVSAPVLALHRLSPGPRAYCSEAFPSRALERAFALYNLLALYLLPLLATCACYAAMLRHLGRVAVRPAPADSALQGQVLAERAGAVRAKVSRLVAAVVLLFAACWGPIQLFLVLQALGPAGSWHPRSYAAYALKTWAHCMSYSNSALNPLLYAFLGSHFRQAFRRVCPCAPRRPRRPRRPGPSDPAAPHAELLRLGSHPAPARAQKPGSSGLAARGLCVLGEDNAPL

KiSS-1 receptor [4] = molecular target: T1, KiSS-1 receptor; experiment: Displacement of [125I]kisspeptin-15 from human GPR54 expressed in CHO cell membrane; type: cell membranes
[5] = Stability in mouse serum assessed as half life; type: ADME, cell-free
Outline: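 Peptides were incubated in murine serum and the half-life was determined.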

KiSS-1 receptor [6] = molecular target: T1, KiSS-1 receptor; experiment: Agonist activity at human GPR54 expressed in CHO cells assessed as effect on kisspeptin-10-induced response by FLIPR assay; type: functional, cell-based
Serum = experiment: Stability in mouse serum within 1 hr; type: ADME, cell-free

Chain of 72 kDa type IV collagenase (Homo sapiens) (P08253 110-660 limits assumed): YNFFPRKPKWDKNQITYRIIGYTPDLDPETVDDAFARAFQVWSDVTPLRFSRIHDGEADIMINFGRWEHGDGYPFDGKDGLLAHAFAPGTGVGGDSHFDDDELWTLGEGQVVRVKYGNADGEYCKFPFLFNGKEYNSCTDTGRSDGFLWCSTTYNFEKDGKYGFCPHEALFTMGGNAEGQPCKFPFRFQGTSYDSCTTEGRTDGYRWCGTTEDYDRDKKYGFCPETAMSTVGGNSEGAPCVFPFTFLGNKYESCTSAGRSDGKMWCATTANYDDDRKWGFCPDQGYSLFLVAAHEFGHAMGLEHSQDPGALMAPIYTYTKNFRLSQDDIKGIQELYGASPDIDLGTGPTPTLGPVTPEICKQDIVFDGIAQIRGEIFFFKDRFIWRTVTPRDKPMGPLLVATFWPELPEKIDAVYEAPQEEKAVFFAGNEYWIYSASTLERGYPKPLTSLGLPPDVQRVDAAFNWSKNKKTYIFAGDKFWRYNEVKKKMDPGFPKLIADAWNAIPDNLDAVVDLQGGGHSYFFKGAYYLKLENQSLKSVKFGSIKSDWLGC

Row | SMILES | Activity [1] [%] | Activity [2] [%] | half-life [5] [min] | also measured
1 | CC(C)C[C@H](C[C@H](O)CNC(=O)[C@H](Cc1ccccc1)NC(=O)c1ccc(F)cc1)C(=O)N[C@@H](CCCNC(=N)N)C(=O)N[C@@H](Cc1c[nH]c2ccccc12)C(N)=O | 98.7 | 103 |  | 
2 | CC(C)C[C@H](NC(=O)CNC(=O)[C@H](Cc1ccccc1)NC(=O)c1ccc(F)cc1)C(=O)N[C@@H](CCCNC(=N)N)C(=O)N[C@@H](Cc1c[nH]c2ccccc12)C(N)=O |  |  |  | Ratio IC50 (KiSS-1 receptor [3]): 7.3
3 | CC(C)C[C@@H](C[C@@H](O)CNC(=O)[C@H](Cc1ccccc1)NC(=O)c1ccc(F)cc1)C(=O)N[C@@H](CCCN=C(N)N)C(=O)N[C@@H](Cc1c[nH]c2ccccc12)C(N)=O |  |  | 470 | IC50 (KiSS-1 receptor [4]): 380 nM
4 | CC(C)C[C@H](NC(=O)CNC(=O)[C@H](Cc1ccccc1)NC(=O)c1ccc(F)cc1)C(=O)N[C@@H](CCCN=C(N)N)C(=O)N[C@@H](Cc1c[nH]c2ccccc12)C(N)=O |  |  | 6.6 | IC50 (KiSS-1 receptor [4]): 0.71 nM; EC50 (KiSS-1 receptor [6]): 0.45 nM
5 | CC(C)C/C(=C\[C@@H](O)CNC(=O)[C@H](Cc1ccccc1)NC(=O)c1ccc(F)cc1)C(=O)N[C@@H](CCCNC(=N)N)C(=O)N[C@@H](Cc1c[nH]c2ccccc12)C(N)=O | 99.1 | 104 | 60 | 
6 | CC(C)C[C@@H](NC(=O)CNC(=O)[C@H](Cc1ccccc1)NC(=O)c1ccc(F)cc1)C(=O)N[C@@H](CCCNC(=N)N)C(=O)N[C@@H](Cc1c[nH]c2ccccc12)C(N)=O |  |  |  | IC50 (KiSS-1 receptor [4]): 240 nM; Ratio IC50 (KiSS-1 receptor [3]): 240
7 | CC(C)C[C@@H](C[C@@H](O)CNC(=O)[C@H](Cc1ccccc1)NC(=O)c1ccc(F)cc1)C(=O)N[C@@H](CCCNC(=N)N)C(=O)N[C@@H](Cc1c[nH]c2ccccc12)C(N)=O | 96.5 | 108 |  | 
8 | CC(C)C[C@H](C[C@@H](O)CNC(=O)[C@H](Cc1ccccc1)NC(=O)c1ccc(F)cc1)C(=O)N[C@@H](CCCNC(=N)N)C(=O)N[C@@H](Cc1c[nH]c2ccccc12)C(N)=O | 96.2 | 109 | 54 | 
9 | CC(C)C[C@H](NC(=O)CNC(=O)[C@H](Cc1ccccc1)NC(=O)[C@H](CO)NC(=O)[C@H](CC(N)=O)NC(=O)[C@H](Cc1c[nH]c2ccccc12)NC(=O)[C@H](CC(N)=O)NC(=O)[C@@H](N)Cc1ccc(O)cc1)C(=O)N[C@@H](CCCNC(=N)N)C(=O)N[C@@H](Cc1ccccc1)C(N)=O [KISSPEPTIN-10] |  |  |  | IC50 (KiSS-1 receptor [4]): 0.07 nM; Stability (Serum): Unstable
10 | CC(C)C[C@H](/C=C/CNC(=O)[C@H](Cc1ccccc1)NC(=O)c1ccc(F)cc1)C(=O)N[C@@H](CCCN=C(N)N)C(=O)N[C@@H](Cc1c[nH]c2ccccc12)C(N)=O |  |  | 38 | EC50 (KiSS-1 receptor [6]): 0.3 nM
11 | CC(C)C/C(=C\[C@H](O)CNC(=O)[C@H](Cc1ccccc1)NC(=O)c1ccc(F)cc1)C(=O)N[C@@H](CCCN=C(N)N)C(=O)N[C@@H](Cc1c[nH]c2ccccc12)C(N)=O |  |  | 1100 | 
12 | CC(C)C/C(=C\CCNC(=O)[C@H](Cc1ccccc1)NC(=O)c1ccc(F)cc1)C(=O)N[C@@H](CCCNC(=N)N)C(=O)N[C@@H](Cc1c[nH]c2ccccc12)C(N)=O | 94.5 | 98.9 | 52 | 
13 | CC(C)C/C(=C\[C@H](O)CNC(=O)[C@H](Cc1ccccc1)NC(=O)c1ccc(F)cc1)C(=O)N[C@@H](CCCNC(=N)N)C(=O)N[C@@H](Cc1c[nH]c2ccccc12)C(N)=O | 96.9 | 103 |  | 
14 | CC(C)C[C@H](/C=C/CNC(=O)[C@H](Cc1ccccc1)NC(=O)c1ccc(F)cc1)C(=O)N[C@@H](CCCNC(=N)N)C(=O)N[C@@H](Cc1c[nH]c2ccccc12)C(N)=O | 101 | 101 |  | 
15 | CC(C)C[C@@H](C[C@H](O)CNC(=O)[C@H](Cc1ccccc1)NC(=O)c1ccc(F)cc1)C(=O)N[C@@H](CCCNC(=N)N)C(=O)N[C@@H](Cc1c[nH]c2ccccc12)C(N)=O | 99.3 | 100 | 120 | 
16 | CC(C)C[C@H](CCCNC(=O)[C@H](Cc1ccccc1)NC(=O)c1ccc(F)cc1)C(=O)N[C@@H](CCCNC(=N)N)C(=O)N[C@@H](Cc1c[nH]c2ccccc12)C(N)=O | 97.1 | 102 | 45 | 
17 | CC(C)C[C@H](C[C@H](O)CNC(=O)[C@H](Cc1ccccc1)NC(=O)c1ccc(F)cc1)C(=O)N[C@@H](CCCN=C(N)N)C(=O)N[C@@H](Cc1c[nH]c2ccccc12)C(N)=O |  |  | 35 | IC50 (KiSS-1 receptor [4]): 0.24 nM
